{
  "source": "ChEMBL document CHEMBL5661979",
  "about": "“Pharmacological inhibition of BMK1 suppresses tumor growth through promyelocytic leukemia protein” (Cancer Cell, 2010)",
  "key": {"[1]": {"molecular_target": "T1, Phosphatidylinositol 5-phosphate 4-kinase type-2 alpha (Homo sapiens) (UniProt P48426)", "T1 sequence (whole entry)": "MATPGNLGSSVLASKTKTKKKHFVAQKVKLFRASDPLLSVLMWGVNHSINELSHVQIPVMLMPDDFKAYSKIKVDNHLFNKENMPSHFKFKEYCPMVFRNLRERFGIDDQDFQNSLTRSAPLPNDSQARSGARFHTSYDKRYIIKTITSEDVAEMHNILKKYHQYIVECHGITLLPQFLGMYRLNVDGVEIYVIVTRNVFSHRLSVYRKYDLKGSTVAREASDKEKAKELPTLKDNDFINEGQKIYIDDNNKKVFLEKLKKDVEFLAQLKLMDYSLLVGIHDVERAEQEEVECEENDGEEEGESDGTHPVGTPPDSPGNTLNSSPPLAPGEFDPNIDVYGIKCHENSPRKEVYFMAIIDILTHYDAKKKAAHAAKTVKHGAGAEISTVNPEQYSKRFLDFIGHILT", "assay": "Inhibition of PIP5K2A in human HeLa cells lysate at 50 uM pre incubated for 15 mins followed by ATP acyl phosphate probe addition and measured after 10 mins by LC-MS/MS analysis relative to control", "format": "subcellular", "conditions": "time 25.0 min"}, "[2]": {"assay": "Plasma concentration in C57Bl/6 mouse at 50 mg/kg, ip administered for 1 day and measured 8 hr post last dose by LC-MS/MS analysis", "format": "ADME, organism-based"}, "[3]": {"assay": "Inhibition of PCTAIRE2/PCTAIRE3 in human HeLa cells lysate pre incubated for 15 mins followed by ADP acyl phosphate probe addition and measured after 10 mins by LC-MS/MS analysis", "format": "subcellular"}, "[4]": {"molecular_target": "Interleukin-1 receptor-associated kinase 4 (Homo sapiens, UniProt Q9NWZ3)", "sequence (Q9NWZ3 whole entry)": "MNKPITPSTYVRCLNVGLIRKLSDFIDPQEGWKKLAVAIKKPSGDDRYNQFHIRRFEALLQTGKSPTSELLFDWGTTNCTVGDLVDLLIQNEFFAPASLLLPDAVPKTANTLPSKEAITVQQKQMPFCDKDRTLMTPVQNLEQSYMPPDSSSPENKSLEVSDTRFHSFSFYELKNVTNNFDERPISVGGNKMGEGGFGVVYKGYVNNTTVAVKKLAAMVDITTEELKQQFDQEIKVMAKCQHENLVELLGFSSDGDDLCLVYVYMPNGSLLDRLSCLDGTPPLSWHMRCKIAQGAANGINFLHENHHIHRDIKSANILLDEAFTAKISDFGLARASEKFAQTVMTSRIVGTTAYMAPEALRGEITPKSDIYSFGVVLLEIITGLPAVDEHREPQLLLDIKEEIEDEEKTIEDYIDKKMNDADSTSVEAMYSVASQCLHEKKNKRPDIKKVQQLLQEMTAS", "assay": "Inhibition of IRAK4 in human HeLa cells lysate pre incubated for 15 mins followed by ATP acyl phosphate probe addition and measured after 10 mins by LC-MS/MS analysis", "format": "subcellular"}, "[5]": {"molecular_target": "Serine/threonine-protein kinase/endoribonuclease IRE1 (Homo sapiens, UniProt O75460)", "sequence (O75460 whole entry)": "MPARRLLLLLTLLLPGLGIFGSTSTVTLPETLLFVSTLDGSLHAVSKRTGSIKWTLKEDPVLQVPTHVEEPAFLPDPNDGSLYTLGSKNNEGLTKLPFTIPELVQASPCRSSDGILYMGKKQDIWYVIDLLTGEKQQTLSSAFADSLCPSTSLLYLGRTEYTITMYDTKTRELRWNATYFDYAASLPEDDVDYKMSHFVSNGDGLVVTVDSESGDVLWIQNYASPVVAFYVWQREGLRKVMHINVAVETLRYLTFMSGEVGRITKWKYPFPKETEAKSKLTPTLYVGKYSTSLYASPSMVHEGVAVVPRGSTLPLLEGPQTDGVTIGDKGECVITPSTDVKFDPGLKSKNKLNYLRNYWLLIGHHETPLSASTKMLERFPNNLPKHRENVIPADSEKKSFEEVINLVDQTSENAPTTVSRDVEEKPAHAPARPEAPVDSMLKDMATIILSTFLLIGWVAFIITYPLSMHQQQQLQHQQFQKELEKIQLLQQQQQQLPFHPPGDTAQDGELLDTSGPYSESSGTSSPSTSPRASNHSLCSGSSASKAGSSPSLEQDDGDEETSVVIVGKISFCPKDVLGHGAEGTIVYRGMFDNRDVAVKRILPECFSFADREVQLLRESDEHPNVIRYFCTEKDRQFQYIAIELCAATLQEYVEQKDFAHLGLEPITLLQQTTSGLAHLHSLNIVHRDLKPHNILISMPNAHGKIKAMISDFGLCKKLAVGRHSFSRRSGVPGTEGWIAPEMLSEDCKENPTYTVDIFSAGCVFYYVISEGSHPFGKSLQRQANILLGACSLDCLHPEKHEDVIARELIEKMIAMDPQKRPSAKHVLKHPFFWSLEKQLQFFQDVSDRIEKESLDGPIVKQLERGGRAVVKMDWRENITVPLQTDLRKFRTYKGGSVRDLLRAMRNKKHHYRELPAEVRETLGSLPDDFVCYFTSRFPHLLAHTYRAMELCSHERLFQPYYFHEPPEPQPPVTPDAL", "assay": "Inhibition of IRE1 in human HeLa cells lysate pre incubated for 15 mins followed by ADP acyl phosphate probe addition and measured after 10 mins by LC-MS/MS analysis", "format": "subcellular"}, "[6]": {"molecular_target": "Dual specificity mitogen-activated protein kinase kinase 3 (Homo sapiens, UniProt P46734)", "sequence (P46734 whole entry)": "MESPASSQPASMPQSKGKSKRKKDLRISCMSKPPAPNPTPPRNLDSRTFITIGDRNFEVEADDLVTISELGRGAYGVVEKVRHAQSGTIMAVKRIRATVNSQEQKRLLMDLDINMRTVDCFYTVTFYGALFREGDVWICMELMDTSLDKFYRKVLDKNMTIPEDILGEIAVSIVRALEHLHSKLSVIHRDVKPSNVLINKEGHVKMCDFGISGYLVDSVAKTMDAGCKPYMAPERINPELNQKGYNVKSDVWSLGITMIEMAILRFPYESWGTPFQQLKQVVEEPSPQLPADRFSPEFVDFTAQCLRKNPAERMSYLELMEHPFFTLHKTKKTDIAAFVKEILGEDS", "assay": "Inhibition of MAP2K3 in human HeLa cells lysate pre incubated for 15 mins followed by ADP acyl phosphate probe addition and measured after 10 mins by LC-MS/MS analysis", "format": "subcellular"}, "[7]": {"molecular_target": "T2, Serine/threonine-protein kinase A-Raf (Homo sapiens) (UniProt P10398)", "T2 sequence (whole entry)": "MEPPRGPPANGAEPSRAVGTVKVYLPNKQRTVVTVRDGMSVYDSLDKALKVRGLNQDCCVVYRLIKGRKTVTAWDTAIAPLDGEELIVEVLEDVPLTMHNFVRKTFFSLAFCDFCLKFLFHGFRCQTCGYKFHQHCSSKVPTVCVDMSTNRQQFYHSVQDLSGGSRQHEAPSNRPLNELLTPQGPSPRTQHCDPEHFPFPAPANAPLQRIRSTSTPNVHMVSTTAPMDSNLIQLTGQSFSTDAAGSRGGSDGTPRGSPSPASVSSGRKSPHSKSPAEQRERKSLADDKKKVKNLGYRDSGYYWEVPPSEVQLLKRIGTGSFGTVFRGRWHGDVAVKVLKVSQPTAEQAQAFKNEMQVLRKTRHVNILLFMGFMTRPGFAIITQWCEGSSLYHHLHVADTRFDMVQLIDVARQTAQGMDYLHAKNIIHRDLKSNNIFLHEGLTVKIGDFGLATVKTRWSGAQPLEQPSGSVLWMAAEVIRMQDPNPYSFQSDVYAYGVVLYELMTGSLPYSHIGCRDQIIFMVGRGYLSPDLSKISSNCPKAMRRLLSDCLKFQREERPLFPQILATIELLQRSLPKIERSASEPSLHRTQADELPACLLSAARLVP", "assay": "Inhibition of ARAF in human HeLa cells lysate at 2 uM pre incubated for 15 mins followed by ATP acyl phosphate probe addition and measured after 10 mins by LC-MS/MS analysis relative to control", "format": "subcellular", "conditions": "time 25.0 min", "procedure,_shortened": "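KiNativ-type profiling in HeLa lysate (5 mg/mL total protein). Lysate preincubated 15 min with inhibitor at 50, 10, 2, 0.8 or 0 μM, then ATP or ADP acylphosphate probe added (5 μM final) for 10 min. Reaction stopped with urea and analysed by targeted MS, using up to four fragment ions per kinase peptide-probe conjugate. % inhibition calculated against untreated lysate. Duplicate reactions.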"}, "Activated CDC42 kinase 1": {"molecular_target": "Activated CDC42 kinase 1 (Homo sapiens, UniProt Q07912)", "sequence (Q07912 whole entry, looked up)": "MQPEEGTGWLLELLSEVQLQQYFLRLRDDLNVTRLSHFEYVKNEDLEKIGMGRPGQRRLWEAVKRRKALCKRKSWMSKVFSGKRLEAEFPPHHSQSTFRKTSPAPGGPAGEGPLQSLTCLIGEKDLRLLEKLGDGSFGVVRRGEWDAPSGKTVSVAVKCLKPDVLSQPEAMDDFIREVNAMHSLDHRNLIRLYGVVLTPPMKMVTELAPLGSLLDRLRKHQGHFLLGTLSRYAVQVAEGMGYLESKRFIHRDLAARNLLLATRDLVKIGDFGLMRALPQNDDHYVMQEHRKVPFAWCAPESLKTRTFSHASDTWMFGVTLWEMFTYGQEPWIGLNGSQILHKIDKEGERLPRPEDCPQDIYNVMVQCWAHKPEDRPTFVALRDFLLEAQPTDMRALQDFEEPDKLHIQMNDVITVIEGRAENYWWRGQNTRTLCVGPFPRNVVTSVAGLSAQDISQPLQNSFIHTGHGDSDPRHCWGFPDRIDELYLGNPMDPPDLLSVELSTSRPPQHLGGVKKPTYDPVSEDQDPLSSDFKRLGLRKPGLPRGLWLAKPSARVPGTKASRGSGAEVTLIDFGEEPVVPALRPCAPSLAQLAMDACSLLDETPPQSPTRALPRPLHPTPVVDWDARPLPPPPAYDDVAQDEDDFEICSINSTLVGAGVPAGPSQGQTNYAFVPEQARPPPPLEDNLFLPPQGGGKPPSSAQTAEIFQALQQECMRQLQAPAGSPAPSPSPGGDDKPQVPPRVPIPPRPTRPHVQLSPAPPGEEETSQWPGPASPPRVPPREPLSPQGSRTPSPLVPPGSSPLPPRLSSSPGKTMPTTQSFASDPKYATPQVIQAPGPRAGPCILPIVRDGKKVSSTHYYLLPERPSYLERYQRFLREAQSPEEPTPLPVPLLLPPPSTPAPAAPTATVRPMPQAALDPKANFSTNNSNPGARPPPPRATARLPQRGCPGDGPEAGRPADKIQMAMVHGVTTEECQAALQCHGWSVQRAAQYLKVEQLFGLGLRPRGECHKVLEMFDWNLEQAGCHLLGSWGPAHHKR", "assay": "Inhibition of ACK1 in human HeLa cells lysate at 50 uM pre incubated for 15 mins followed by ADP acyl phosphate probe addition and measured after 10 mins by LC-MS/MS analysis relative to control", "format": "subcellular", "conditions": "time 25.0 min", "procedure,_shortened": "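HeLa cell lysates (5 mg/mL total protein) were preincubated with inhibitor at 0, 0.8, 2, 10 or 50 μM for 15 min. ATP or ADP acylphosphate probe was then added (5 μM final) for 10 min, and reactions were stopped with urea. Up to four fragment ions per kinase probe-peptide were quantified by targeted MS. % inhibition was taken relative to untreated lysate. Run in duplicate.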"}, "[8]": {"molecular_target": "Serine/threonine-protein kinase DCLK2 (Homo sapiens) (UniProt Q8N568)", "sequence (Q8N568 whole entry)": "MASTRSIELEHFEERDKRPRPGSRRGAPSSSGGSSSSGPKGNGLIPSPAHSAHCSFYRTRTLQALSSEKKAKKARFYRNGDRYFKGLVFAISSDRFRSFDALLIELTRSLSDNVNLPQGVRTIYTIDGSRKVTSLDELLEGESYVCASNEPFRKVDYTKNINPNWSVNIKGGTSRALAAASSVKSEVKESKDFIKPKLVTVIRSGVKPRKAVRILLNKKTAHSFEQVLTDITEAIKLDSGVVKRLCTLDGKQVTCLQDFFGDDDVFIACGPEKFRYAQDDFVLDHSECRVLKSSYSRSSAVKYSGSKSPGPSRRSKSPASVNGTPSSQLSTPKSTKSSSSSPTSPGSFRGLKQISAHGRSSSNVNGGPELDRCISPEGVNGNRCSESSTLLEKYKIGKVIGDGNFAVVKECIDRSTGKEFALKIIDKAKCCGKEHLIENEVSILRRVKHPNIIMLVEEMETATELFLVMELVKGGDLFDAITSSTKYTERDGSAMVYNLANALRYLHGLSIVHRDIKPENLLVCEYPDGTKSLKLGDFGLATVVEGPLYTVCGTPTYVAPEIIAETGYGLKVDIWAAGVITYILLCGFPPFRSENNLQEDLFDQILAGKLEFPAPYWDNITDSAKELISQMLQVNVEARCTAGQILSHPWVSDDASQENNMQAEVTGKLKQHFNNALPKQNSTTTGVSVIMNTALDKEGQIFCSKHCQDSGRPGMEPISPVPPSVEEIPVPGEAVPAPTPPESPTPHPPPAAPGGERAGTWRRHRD", "assay": "Inhibition of DCAMKL2 (unknown origin) assessed as remaining activity at 10 uM by ATP-competition binding assay relative to control"}},
  "data": [
    {"smiles": "CCOc1cc(N2CCC(O)CC2)ccc1Nc1ncc2c(n1)N(C)c1ccccc1C(=O)N2C", "values": [
      {"measurement": "inhibition", "setting": "[1]", "result": 1, "unit": "%"},
      {"measurement": "concentration at 24 h", "setting": "[2]", "result": 10.2, "unit": "µM"},
      {"measurement": "IC50", "setting": "[3]", "result": "> 50", "unit": "µM"},
      {"measurement": "IC50", "setting": "[4]", "result": "> 50", "unit": "µM"},
      {"measurement": "IC50", "setting": "[5]", "result": "> 50", "unit": "µM"},
      {"measurement": "IC50", "setting": "[6]", "result": "> 50", "unit": "µM"},
      {"measurement": "inhibition", "setting": "[7]", "result": 3.3, "unit": "%"},
      {"measurement": "inhibition", "setting": "Activated CDC42 kinase 1", "result": 71.5, "unit": "%"},
      {"measurement": "Activity", "setting": "[8]", "result": 0.65, "unit": "%"}
    ]}
  ]
}
